Measurements from ChEMBL document CHEMBL4145669 (J Med Chem, 2018).
Square brackets hold non-standard residues; d marks the D form. Peptide text beside a SMILES is read from it. hPhe = N[C@@H](CCc1ccccc1)C(=O)O; Nle = CCCC[C@H](N)C(=O)O; Dap = NC[C@H](N)C(=O)O

Columns and labels:
[1] = target: Melanocyte-stimulating hormone receptor (Mus musculus, UniProt Q01727); assay: Agonist activity at mouse MC1R expressed in HEK293 cells incubated for 2 hrs by AlphaScreen cAMP assay; assay type: functional, cell-based
Melanocyte-stimulating hormone receptor, sequence (Q01727 whole entry): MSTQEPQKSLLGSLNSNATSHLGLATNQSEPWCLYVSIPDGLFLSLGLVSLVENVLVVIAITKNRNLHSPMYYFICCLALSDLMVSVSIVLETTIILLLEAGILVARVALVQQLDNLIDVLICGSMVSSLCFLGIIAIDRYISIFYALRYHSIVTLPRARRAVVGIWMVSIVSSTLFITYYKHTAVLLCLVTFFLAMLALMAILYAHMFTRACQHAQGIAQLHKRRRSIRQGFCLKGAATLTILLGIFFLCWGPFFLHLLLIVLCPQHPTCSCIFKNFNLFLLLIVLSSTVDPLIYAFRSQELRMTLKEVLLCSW
How it was run: (§1)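 HEK293 cells stably expressing mouse MC1R, about 90% confluent, were detached with Versene and suspended at 10,000 cells/μL in stimulation buffer (HBSS, 0.5 mM IBMX, 5 mM HEPES, 0.1% BSA, pH 7.4) with anti-cAMP acceptor beads. Compound was added for 2 h at room temperature in the dark, then donor beads/biotinylated cAMP in lysis buffer for 2 h, followed by AlphaScreen read. Doses went up to 100 μM in duplicate wells, ≥3 experiments. EC50 came from nonlinear regression, with efficacy as a percent of NDP-MSH.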

[2] = target: Melanocyte-stimulating hormone receptor (Mus musculus) (UniProt Q01727); assay: Agonist activity at mouse MC1R expressed in HEK293 cells incubated for 2 hrs by AlphaScreen cAMP assay relative to NDP-MSH; assay type: functional, cell-based; how it was run: as §1
Melanocyte-stimulating hormone receptor (Mus musculus), sequence (Q01727 whole entry, looked up): as the sequence (Q01727 whole entry) above

Melanocortin receptor 5 = Melanocortin receptor 5 (Mus musculus, UniProt P41149); assay: Inverse agonist activity at mouse MC5R expressed in HEK293 cells incubated for 2 hrs by AlphaScreen cAMP assay; assay type: functional, cell-based
Melanocortin receptor 5, sequence (P41149 whole entry): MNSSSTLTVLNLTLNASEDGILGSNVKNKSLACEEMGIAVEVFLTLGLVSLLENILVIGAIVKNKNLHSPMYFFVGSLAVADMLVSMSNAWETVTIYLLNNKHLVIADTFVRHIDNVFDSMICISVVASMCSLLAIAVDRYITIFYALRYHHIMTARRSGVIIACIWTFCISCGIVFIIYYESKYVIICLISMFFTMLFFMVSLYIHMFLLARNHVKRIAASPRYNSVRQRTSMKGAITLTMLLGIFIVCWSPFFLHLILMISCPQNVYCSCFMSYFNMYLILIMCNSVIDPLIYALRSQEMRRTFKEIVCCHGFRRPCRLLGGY
How it was run: (§2)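 In the mouse MC5R HEK293 stable line, cells in IBMX-containing stimulation buffer with anti-cAMP acceptor beads were exposed to compound at up to 100 μM for 2 h at room temperature in the dark. Donor beads/biotinylated cAMP were then added for 2 h before AlphaScreen reading. Signal was normalized to basal response to give a percent difference from basal. Duplicate wells, ≥3 independent experiments.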

[3] = target: Melanocortin receptor 5 (Mus musculus) (UniProt P41149); assay: Inverse agonist activity at mouse MC5R expressed in HEK293 cells at 100 uM incubated for 2 hrs by AlphaScreen cAMP assay; assay type: functional, cell-based; how it was run: as §2
Melanocortin receptor 5 (Mus musculus), sequence (P41149 whole entry): as above

[4] = target: Melanocortin receptor 3 (Mus musculus) (UniProt P33033); assay: Agonist activity at mouse MC3R expressed in HEK293 cells at 100 uM incubated for 2 hrs by AlphaScreen cAMP assay relative to untreated control; assay type: functional, cell-based
Melanocortin receptor 3 (Mus musculus), sequence (P33033 whole entry): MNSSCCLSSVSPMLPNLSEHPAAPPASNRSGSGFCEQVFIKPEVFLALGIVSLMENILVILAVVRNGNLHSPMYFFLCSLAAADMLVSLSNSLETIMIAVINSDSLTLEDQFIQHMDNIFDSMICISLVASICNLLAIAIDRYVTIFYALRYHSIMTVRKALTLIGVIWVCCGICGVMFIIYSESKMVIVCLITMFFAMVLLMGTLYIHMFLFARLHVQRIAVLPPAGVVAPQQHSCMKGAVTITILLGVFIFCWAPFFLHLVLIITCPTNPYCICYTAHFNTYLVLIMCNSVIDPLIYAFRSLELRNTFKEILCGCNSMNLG

[5] = target: Melanocortin receptor 4 (Mus musculus) (UniProt P56450); assay: Agonist activity at mouse MC4R expressed in HEK293 cells at 100 uM incubated for 2 hrs by AlphaScreen cAMP assay relative to untreated control; assay type: functional, cell-based
Melanocortin receptor 4 (Mus musculus), sequence (P56450 whole entry): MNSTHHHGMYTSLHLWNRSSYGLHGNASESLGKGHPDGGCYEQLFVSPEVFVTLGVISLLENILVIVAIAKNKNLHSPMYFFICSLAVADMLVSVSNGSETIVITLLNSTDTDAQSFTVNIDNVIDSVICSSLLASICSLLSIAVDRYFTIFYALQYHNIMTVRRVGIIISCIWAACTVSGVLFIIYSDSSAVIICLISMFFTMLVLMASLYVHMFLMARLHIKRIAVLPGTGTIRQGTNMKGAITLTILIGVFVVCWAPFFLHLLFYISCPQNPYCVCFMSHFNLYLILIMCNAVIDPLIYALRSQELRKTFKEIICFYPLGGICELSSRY

Melanocortin receptor 3 = Melanocortin receptor 3 (Mus musculus, UniProt P33033); assay: Antagonist activity at mouse MC3R expressed in HEK293 cells assessed as reduction in NDP-MSH-induced response incubated for 2 hrs by AlphaScreen cAMP assay based Schild analysis; assay type: functional, cell-based; conditions: read-out: pA2 (converted)
Melanocortin receptor 3, sequence (P33033 whole entry): as the sequence (P33033 whole entry) above

Melanocortin receptor 4 = Melanocortin receptor 4 (Mus musculus, UniProt P56450); assay: Antagonist activity at mouse MC4R expressed in HEK293 cells assessed as reduction in NDP-MSH-induced response incubated for 2 hrs by AlphaScreen cAMP assay based Schild analysis; assay type: functional, cell-based; conditions: read-out: pA2 (converted)
Melanocortin receptor 4, sequence (P56450 whole entry): as the sequence (P56450 whole entry) above

Mus musculus = species on record: Mus musculus; assay: Selectivity index, ratio of pA2 for antagonist activity at mouse MC3R expressed in HEK293 cells to pA2 for antagonist activity at mouse MC4R expressed in HEK293 cells; assay type: cell-based
[6] = target: Melanocyte-stimulating hormone receptor (Mus musculus) (UniProt Q01727); assay: Agonist activity at mouse MC1R expressed in HEK293 cells at 100 uM incubated for 2 hrs by AlphaScreen cAMP assay relative to NDP-MSH; assay type: functional, cell-based; how it was run: as §1
[7] = target: Melanocortin receptor 4 (Mus musculus) (UniProt P56450); assay: Potency index, ratio of pA2 for test compound to pA2 for AGRP for antagonist activity at mouse MC4R expressed in HEK293 cells assessed as reduction in NDP-MSH-induced response incubated for 2 hrs by AlphaScreen cAMP assay based Schild analysis; assay type: functional, cell-based

Row | SMILES | EC50 [1] [nM] | Activity [2] [%] | EC50 (Melanocortin receptor 5) [nM] | Activity [3] [%] | Activity [4] [%] | Activity [5] [%] | Kb (Melanocortin receptor 3) [nM] | Kb (Melanocortin receptor 4) [nM] | Ratio (Mus musculus) | Activity [6] [%] | Ratio [7]
1 | N=C(N)NCCC[C@@H]1NC(=O)[C@@H]2CCCN2C(=O)[C@H]2CCCN2C(=O)[C@H](Cc2ccccc2)NC(=O)[C@H](CO)NC(=O)[C@H](CN)NC(=O)[C@H](Cc2ccccc2)NC(=O)[C@H](Cc2ccccc2)NC1=O | 600 | 85 | > 100000 | < 20 | < 20 | < 20 | 158 | 0.794 | 170 | – | –
2 | C[C@@H]1NC(=O)[C@H](CN)NC(=O)[C@H](CCc2ccccc2)NC(=O)[C@H](Cc2ccccc2)NC(=O)[C@H](CCCNC(=N)N)NC(=O)[C@@H]2CCCN2C(=O)[C@H]2CCCN2C(=O)[C@H](Cc2ccccc2)NC1=O | 560 | 70 | > 100000 | < 20 | < 20 | < 20 | 79.4 | 0.794 | 100 | – | –
3 | CCCC[C@@H]1NC(=O)[C@H](CO)NC(=O)[C@H](CC(N)=O)NC(=O)[C@H](Cc2ccccc2)NC(=O)[C@H](Cc2ccccc2)NC(=O)[C@H](CCCNC(=N)N)NC(=O)[C@@H]2CCCN2C(=O)[C@H]2CCCN2C1=O (cyclo(RFFNS[Nle][dP]P)) | 2600 | 75 | – | -35 | < 20 | < 20 | 251 | 3.16 | 79 | – | –
4 | CCCC[C@@H]1NC(=O)[C@H](C)NC(=O)[C@H](CCCNC(=N)N)NC(=O)[C@H](Cc2ccccc2)NC(=O)[C@H](Cc2ccccc2)NC(=O)[C@H](CCCNC(=N)N)NC(=O)[C@@H]2CCCN2C(=O)[C@H]2CCCN2C1=O (cyclo(RFFRA[Nle][dP]P)) | > 100000 | – | > 100000 | < 20 | < 20 | < 20 | 31.6 | 0.794 | 46 | < 20 | –
5 | CCCC[C@@H]1NC(=O)[C@H](CO)NC(=O)[C@H](CCCNC(=N)N)NC(=O)[C@H](Cc2ccccc2)NC(=O)[C@H](Cc2ccccc2)NC(=O)[C@H](CCCNC(=N)N)NC(=O)[C@@H]2CCCN2C(=O)[C@H]2CCCN2C1=O (cyclo(RFFRS[Nle][dP]P)) | > 100000 | – | > 100000 | < 20 | < 20 | < 20 | 79.4 | 0.251 | 320 | < 20 | –
6 | CCCC[C@@H]1NC(=O)[C@H](CO)NC(=O)[C@H](CN)NC(=O)[C@H](Cc2ccccc2)NC(=O)[C@H](Cc2ccccc2)NC(=O)[C@H](CCCNC(=N)N)NC(=O)[C@@H]2CCCN2C(=O)[C@H]2CCCN2C1=O (cyclo(RFF[Dap]S[Nle][dP]P)) | > 100000 | – | > 100000 | < 20 | < 20 | < 20 | 316 | 0.794 | 430 | < 20 | –
7 | CCCC[C@@H]1NC(=O)[C@H](CO)NC(=O)[C@H](CC(N)=O)NC(=O)[C@H](CCc2ccccc2)NC(=O)[C@H](Cc2ccccc2)NC(=O)[C@H](CCCNC(=N)N)NC(=O)[C@@H]2CCCN2C(=O)[C@H]2CCCN2C1=O (cyclo(RF[hPhe]NS[Nle][dP]P)) | > 100000 | – | > 100000 | < 20 | < 20 | < 20 | 501 | 0.631 | 790 | < 20 | 3 to 6
8 | CCCC[C@@H]1NC(=O)[C@H](C)NC(=O)[C@H](CCCNC(=N)N)NC(=O)[C@H](CCc2ccccc2)NC(=O)[C@H](Cc2ccccc2)NC(=O)[C@H](CCCNC(=N)N)NC(=O)[C@@H]2CCCN2C(=O)[C@H]2CCCN2C1=O (cyclo(RF[hPhe]RA[Nle][dP]P)) | > 100000 | – | > 100000 | < 20 | < 20 | < 20 | 31.6 | 1.58 | 19 | < 20 | –
9 | CCCC[C@@H]1NC(=O)[C@H](C)NC(=O)[C@H](CN)NC(=O)[C@H](CCc2ccccc2)NC(=O)[C@H](Cc2ccccc2)NC(=O)[C@H](CCCNC(=N)N)NC(=O)[C@@H]2CCCN2C(=O)[C@H]2CCCN2C1=O (cyclo(RF[hPhe][Dap]A[Nle][dP]P)) | > 100000 | – | > 100000 | < 20 | < 20 | < 20 | 200 | 0.794 | 250 | < 20 | –
10 | CCCC[C@@H]1NC(=O)[C@H](CO)NC(=O)[C@H](CN)NC(=O)[C@H](CCc2ccccc2)NC(=O)[C@H](Cc2ccccc2)NC(=O)[C@H](CCCNC(=N)N)NC(=O)[C@@H]2CCCN2C(=O)[C@H]2CCCN2C1=O (cyclo(RF[hPhe][Dap]S[Nle][dP]P)) | > 100000 | – | > 100000 | < 20 | < 20 | < 20 | 200 | 0.316 | 630 | < 20 | 3 to 6
